Source: PubChem (several laboratories)
MDM2 E3 inh = Mdm2 E3 ligase (human) inhibition | Q00987 | cell-based MDM2 ubiquitination luciferase reporter, 2 h; 0 = plate control, 100 = twice control, blank-subtracted | signal enhancement, % at 5 µM | 210,000 tested, 0.11% active | AID 1230;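 active = signal enhancement of 30% or more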;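 note: luminescence tracks abundance of the self-degrading MDM2-luciferase fusion protein; higher signal means inhibition of MDM2 E3 ligase activity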
Target sequence (Q00987 whole entry, looked up, the tested form may be a part): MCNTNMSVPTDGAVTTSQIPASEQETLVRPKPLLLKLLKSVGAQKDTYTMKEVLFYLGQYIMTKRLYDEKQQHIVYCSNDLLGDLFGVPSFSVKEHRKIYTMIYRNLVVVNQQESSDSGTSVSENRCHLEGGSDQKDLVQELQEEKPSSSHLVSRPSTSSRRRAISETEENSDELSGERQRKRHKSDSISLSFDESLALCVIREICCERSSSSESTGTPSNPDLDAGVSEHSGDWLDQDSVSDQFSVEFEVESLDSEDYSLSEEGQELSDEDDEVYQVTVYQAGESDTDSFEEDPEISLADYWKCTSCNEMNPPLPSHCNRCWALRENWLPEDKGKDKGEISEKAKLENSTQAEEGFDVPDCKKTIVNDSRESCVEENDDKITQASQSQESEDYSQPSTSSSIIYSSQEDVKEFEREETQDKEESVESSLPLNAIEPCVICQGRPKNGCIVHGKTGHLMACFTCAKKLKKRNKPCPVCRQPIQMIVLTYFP
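System: stable MDM2–luciferase fusion reporter cells / Input: 2000 cells seeded into each well / Schedule: 4 h settle plus 2 h compound, 37 °C / Compound: single-point 5 µM / Buffer or medium: cells held in DMEM / Benchmarks: control and blank well means / Evaluation: percent signal gain over controls, blank-subtracted / Measured by: luciferase luminescence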
Hck-Nef inh = inhibitors of human Hck kinase activated by Nef. 220,000 tested, 0.68% active. Recombinant Hck-YEEI plus Nef, Z-Lyte FRET kinase assay. P08631. AID 463187. inhibition, % at 20 µM;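 active = Hck-Nef kinase inhibition above about 50%, limit read from the data; inactive = inhibition below that limit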;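 note: 0% = DMSO with Hck plus Nef and 100% = Hck alone without Nef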
TNF necrop inh = inhibitors of TNF-alpha induced necroptosis in Jurkat FADD-/- cells | Jurkat FADD-/- TNF necroptosis rescue, ATP luminescence, 24 h; 0 = TNF only, 100 = no-TNF cells | activation (protection from cell death), % at 10 µM | 220,000 tested, 0.068% active | AID 463075;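 active = activation, meaning protection from cell death, of at least 50% relative to plate controls; inactive = activation below 50%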;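 note: necroptosis triggered by 40 ng/mL TNF-alpha added together with compound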
Autophagy HCS = autophagy modulation, high-content screen; MEF GFP-LC3 puncta imaging; test concentration mostly 10 µM; calls only at 10 µM (by protocol); 190,000 tested, 0.98% active;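 active = percentage of spot-positive cells more than 3 SD above its plate mean, without a fluorescence outlier flag or 80% toxicity; inconclusive = no clear call, values can overlap the other calls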;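 note: spot-positive cell cutoff set from DMSO-treated cells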
Dynein cargo inh = blocks dynein driven cargo transport along microtubules; 3617.4 mouse cells, GR-EGFP nuclear translocation imaging; test concentration mostly 20 µM; stimulated with dexamethasone, 1 µM; hits give low values; z-score, hits read low; 220,000 tested, 0.47% active;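 active = plate z-score of nuclear minus cytoplasmic receptor signal below a set negative limit, without overly bright fluorescence or cell loss, cut at about -3.5 in these data, passing the limit was not always enough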;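 note: z-score of nuclear minus cytoplasmic ring GR-EGFP intensity difference per well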
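Schedule: 48 h induction, then 1 h compound, then 30 min agonist, 37 °C. Buffer or medium: tetracycline-free induction medium containing charcoal-stripped FBS. Reagent: 1.0 µM final dexamethasone stimulus. Evaluation: nuclear versus cytoplasmic GR-EGFP signal, averaged per well. Signal: high-content fluorescence imaging after fixation.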
L929 necroptosis = blocks zVAD induced death of L929 cells; L929 zVAD necroptosis rescue, ATP luminescence, 24 h; with zVAD 60 µM; viability rescue, % at 10 µM; 220,000 tested, 0.38% active;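 active = activation, scaled between plate controls, above about 75%, limit read from the data; inactive = activation under that limit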;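 note: 0% = zVAD with DMSO and 100% = DMSO alone without zVAD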
Dynein inh conf = dynein cargo transport inhibition, confirmation; 3617.4 GR-EGFP nuclear translocation imaging, dexamethasone-induced; calls only at 20 µM; shares compounds with Dynein cargo inh; AID 463116; 1,000 tested, 69% active;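 active = inhibition of receptor movement into the nucleus at or above a set limit in both runs, with normal cell brightness and cell count; inconclusive = limit reached in only one run, brightness and count normal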;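 note: dexamethasone at 1 µM final in well for 30 min; nuclear minus cytoplasmic GR-EGFP mean intensity difference in channel 2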
* = called active by the depositor; i = inactive; ? = inconclusive; nt = no result given; + = active, no number. An excerpt weighted towards active compounds, which were near 2.4% of everything screened.

SMILES	MDM2 E3 inh	Hck-Nef inh	TNF necrop inh	Autophagy HCS	Dynein cargo inh	L929 necroptosis	Dynein inh conf
CCOC(=O)COc1ccc2ccccc2c1/C=C/[N+](=O)[O-]	-49	9	1	i	-4.8*	0	+
CC(=O)N1c2ccccc2C(CBr)=CC1(C)C	-1	2	-27	nt	-5.2*	-2	i
CCSc1ncc(/C=N/Nc2ccccc2)n1C	7	1	-3	i	-0.84	0	nt
CCCSc1cc(NCCOC(=O)CCC)c([N+](=O)[O-])c2nonc12	-5	3	-7	i	-4.9*	0	+
CC1(C)CC(=O)C2=C(C1)OC(N)=C(C#N)C2C#Cc1ccccc1 (configuration not stated)	2	-1	-13	i	-5.4*	0	+
O=C(/C=C/c1cc(Br)ccc1O)c1ccco1	19	-30	-20	nt	-4.7*	33	i
CCOC(=O)C1=C(SCC)c2cc3c(n2C1=O)CCCC3	7	10	-9	i	-3.6*	0	+
Cc1cc2oc(=O)cc(Cn3ncc(Cl)c(Cl)c3=O)c2cc1Cl	10	40	-14	+	-6.1*	-2	+
COc1ccccc1/C=C/C(=O)/C=C/c1ccccc1O	nt	24	-21	nt	-4.2*	57	+
COCCOC(=O)/C(=C\c1cc(C(C)(C)C)c(O)c(C(C)(C)C)c1)C(C)=O	-6	-14	-4	nt	-5.3*	2	+
Cc1c(N=C2SCC(=O)N2/N=C/c2ccccc2)c(=O)n(-c2ccccc2)n1C	-11	2	2	i	-0.19	0	nt
COc1cccc(Nc2ncccc2C(=O)NCc2ccccc2)c1	-10	3	-3	i	-9.6	0	i
Cc1nc2c(=O)n(C)c(=O)n(C)c2nc1Cl	12	0	-14	i	-6.2*	11	+
Cc1ccc2nc(N/C(=N/S(=O)(=O)c3cccs3)c3ccccc3Cl)sc2c1	2	8	0	i	0.38	5	nt
Cc1cc(C)c(NC(=O)CS(=O)CC(=O)Nc2ccc(F)cc2F)c(C)c1 (configuration not stated)	nt	16	0	nt	-1.3	0	nt
Cc1ccc(-c2nc(NC(=O)c3nn(C)cc3[N+](=O)[O-])sc2C)cc1C	-5	1	-13	i	-2.1	14	nt
CCCCNC(=O)c1cc2c(=O)n3cccc(C)c3nc2n(Cc2ccccc2)c1=N	-14	10	-4	i	-0.77	-2	nt
CCN(CC)C(=S)Nc1cc(C(=O)OC)ccc1C(=O)OC	1	4	1	i	-0.88	0	nt
Cc1cccc(-n2c(O)c(C=Nc3ccccc3-c3n[nH]c(=S)[nH]c3=O)c3ccccc3c2=O)n1	-5	-14	-2	nt	-0.75	3	nt
Fc1ccc(-n2c(-c3cccs3)nc3nc4ccccc4nc32)cc1	1	8	2	i	-1.2	2	nt
Cc1c(C(=O)N/N=C/c2cccs2)nc2ccccn12	-5	5	2	i	-0.29	0	nt
Clc1cccc(Cl)c1CSc1nnc(CN2CCOCC2)n1-c1ccccc1	8	1	-1	i	0.34	-1	nt
COc1ccc(C(=O)NCc2ccc(Cl)c(Cl)c2)cc1OC	7	3	3	i	-0.38	0	nt
COC(=O)C(=C/C(C)=C/c1cccs1)C(=O)OC	-9	5	3	i	-4*	43	?
CN(C)S(=O)(=O)c1ccc(NC(=O)CN2CCc3ccccc32)cc1	nt	21	0	nt	-0.12	0	nt
SMILES	MDM2 E3 inh	Hck-Nef inh	TNF necrop inh	Autophagy HCS	Dynein cargo inh	L929 necroptosis	Dynein inh conf
Cc1cc(C)nc(S/C=C/C(=O)c2ccccc2F)n1	39*	-18	-28	nt	-3.7*	-1	+
COc1ccc(C(=O)C(CN2CCOCC2)c2ccccc2)cc1F (configuration not stated)	-17	2	-12	i	-4*	54	+
CN(c1ccccc1)S(=O)(=O)c1cccc(NC(=O)CSc2ncc(C(F)(F)F)cc2Cl)c1	2	4	1	i	-0.6	0	nt
Fc1ccc(-c2csc3ncnc(Cl)c23)cc1	-10	4	-7	i	-2.8	-1	nt
CCOc1ccc(/C=C/[N+](=O)[O-])c2ccccc12	24	0	-15	i	-3.9*	4	i
Cn1cnc([N+](=O)[O-])c1S(=O)(=O)c1cccc(Cl)c1	-21	-51	-7	i	-3.3	18	nt
S=c1[nH]nc(-c2cc(-c3ccccc3)n[nH]2)n1/N=C/C(Br)=C/c1ccccc1	-5	25	-14	nt	-4.3*	26	?
CCC(=Cc1ccc(CC)cn1)CC	-9	2	1	nt	-0.031	0	nt
Nc1ccc(O)cc1C(=O)OCC(=O)c1ccc(C2CCCCC2)cc1	-1	2	-11	i	-3.5*	0	+
CN1C(=S)N(c2cccnc2)C(=O)/C1=C\c1ccc(C(C)(C)C)cc1	-16	26	-8	i	-3.7*	63	?
CC1(C)Cc2c(C#N)c(NCCc3ccccc3)nc(-c3ccco3)c2CO1	-9	10	3	i	-2	5	nt
CCC(=O)c1ccc(OCCn2cnc3ccccc32)cc1	-37	-6	3	i	-0.54	1	nt
COc1ccccc1NC(=O)COc1ccccc1C(=O)Nc1ccccc1	-19	-2	2	i	-0.14	1	nt
O=c1c(Cl)cc(Cl)nn1-c1ccccc1	6	6	-7	i	-3.5*	2	+
C=CCn1c(=O)c2ccccc2n2c(SCc3csc(-c4ccccc4)n3)nnc12	10	-2	1	i	-0.76	2	nt
CCC(=O)OCCNc1cc(Sc2nc3ccccc3[nH]2)c2nonc2c1[N+](=O)[O-]	-23	1	-15	i	-4.9*	14	i
BrC(=C\c1ccccc1)/C=N/n1cnnc1	8	27	2	i	-3.7*	56	+
